Experimental data taken from ChEMBL document CHEMBL1122522, “Conformationally restricted retinoids” (1984).
One block for each compound: values may come before it.

Legend:
Cricetinae gen. sp. [1] = test: Activity of compound the was expressed as ratio of active hamster tracheal organ cultures(TOC) to the total cultures at 10e-10 M concentration; 3/7; type: functional, Cricetulus griseus, Trachea
Procedure, shortened: (§1)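 Tracheal organ cultures came from vitamin A-deficient hamsters. Each culture was scored for reversal of keratinization and reported as active cultures out of total cultures at each retinoid concentration tested (10⁻⁸ to 10⁻¹² M). The protocol followed earlier published methods.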

Cricetinae gen. sp. [2] = test: Activity of compound the was expressed as ratio of active hamster tracheal organ cultures(TOC) to the total cultures at 10e-9 M concentration; 4/7; type: functional, Cricetulus griseus, Trachea; procedure, shortened: as §1
Cricetinae gen. sp. [3] = test: Molarity required to effect reversal of keratinization in 50% of cultures.; type: functional, Cricetulus griseus
Cricetinae gen. sp. [4] = test: Activity of compound the was expressed as ratio of active hamster tracheal organ cultures(TOC) to the total cultures at 10e-8 M concentration; 6/7; type: functional, Cricetulus griseus, Trachea; procedure, shortened: as §1
[5] = biological target: T1, Ornithine decarboxylase (Mus musculus) (UniProt P00860); test: Inhibition of the induction of ornithine decarboxylase in mouse epidermis by the tumor promoter 12-O-tetradecanoylphorbol-13-acetate (ODC) at dose 1.7 nmol
T1 sequence (whole entry): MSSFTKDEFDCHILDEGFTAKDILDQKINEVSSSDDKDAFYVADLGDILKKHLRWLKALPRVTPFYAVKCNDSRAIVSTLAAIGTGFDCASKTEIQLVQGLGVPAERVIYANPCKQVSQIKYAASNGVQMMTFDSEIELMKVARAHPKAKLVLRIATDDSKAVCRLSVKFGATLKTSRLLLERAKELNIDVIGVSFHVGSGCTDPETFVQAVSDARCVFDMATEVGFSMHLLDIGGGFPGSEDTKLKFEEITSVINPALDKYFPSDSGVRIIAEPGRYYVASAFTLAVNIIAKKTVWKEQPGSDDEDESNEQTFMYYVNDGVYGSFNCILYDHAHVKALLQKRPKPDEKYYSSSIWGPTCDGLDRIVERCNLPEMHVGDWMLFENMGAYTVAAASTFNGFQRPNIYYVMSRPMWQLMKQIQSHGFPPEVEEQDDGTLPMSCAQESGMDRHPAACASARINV

[6] = biological target: T1, Ornithine decarboxylase (Mus musculus); test: Inhibition of the induction of ornithine decarboxylase in mouse epidermis by the tumor promoter 12-O-tetradecanoylphorbol-13-acetate (ODC) at dose 17 nmol
Cricetinae gen. sp. [7] = test: Activity of compound the was expressed as ratio of active hamster tracheal organ cultures(TOC) to the total cultures at 10e-10 M concentration; 7/7; type: functional, Cricetulus griseus, Trachea; conditions: in the assay text read “10e-8 M” for “1 nM”; procedure, shortened: as §1
Cricetinae gen. sp. [8] = test: Activity of compound the was expressed as ratio of active hamster tracheal organ cultures(TOC) to the total cultures at 10e-11 M concentration; 7/7; type: functional, Cricetulus griseus, Trachea; conditions: in the assay text read “10e-9 M” for “100 pM”; procedure, shortened: as §1
Cricetinae gen. sp. [9] = test: Activity of compound the was expressed as ratio of active hamster tracheal organ cultures(TOC) to the total cultures at 10e-12 M concentration; 0/6; type: functional, Cricetulus griseus, Trachea; conditions: in the assay text read “1 nM” for “10 pM”; procedure, shortened: as §1
[10] = biological target: T1, Ornithine decarboxylase (Mus musculus); test: Inhibition of the induction of ornithine decarboxylase in mouse epidermis by the tumor promoter 12-O-tetradecanoylphorbol-13-acetate (ODC) at dose 17 nmol * p<0.001
[11] = biological target: T1, Ornithine decarboxylase (Mus musculus); test: Inhibition of the induction of ornithine decarboxylase in mouse epidermis by the tumor promoter 12-O-tetradecanoylphorbol-13-acetate (ODC) at dose 1.7 nmol * p<0.001
Cricetinae gen. sp. [12] = test: Activity of compound the was expressed as ratio of active hamster tracheal organ cultures(TOC) to the total cultures at 10e-10 M concentration; 1/7; type: functional, Cricetulus griseus, Trachea; procedure, shortened: as §1
Cricetinae gen. sp. [13] = test: Activity of compound the was expressed as ratio of active hamster tracheal organ cultures(TOC) to the total cultures at 10e-9 M concentration; 1/7; type: functional, Cricetulus griseus, Trachea; procedure, shortened: as §1
Cricetinae gen. sp. [14] = test: Activity of compound the was expressed as ratio of active hamster tracheal organ cultures(TOC) to the total cultures at 10e-8 M concentration; 2/7; type: functional, Cricetulus griseus, Trachea; procedure, shortened: as §1
[15] = biological target: T1, Ornithine decarboxylase (Mus musculus); test: Inhibition of the induction of ornithine decarboxylase in mouse epidermis by the tumor promoter 12-O-tetradecanoylphorbol-13-acetate (ODC) at dose 17 nmol; Inhibition not significant
[16] = biological target: T1, Ornithine decarboxylase (Mus musculus); test: Inhibition of the induction of ornithine decarboxylase in mouse epidermis by the tumor promoter 12-O-tetradecanoylphorbol-13-acetate (ODC) at dose 1.7 nmol; Inhibition not significant
Cricetinae gen. sp. [17] = test: Activity of compound the was expressed as ratio of active hamster tracheal organ cultures(TOC) to the total cultures at 10e-10 M concentration; 4/15; type: functional, Cricetulus griseus, Trachea; conditions: at 0.0001 µM
Cricetinae gen. sp. [18] = test: Activity of compound the was expressed as ratio of active hamster tracheal organ cultures(TOC) to the total cultures at 10e-11 M concentration; 1/8; type: functional, Cricetulus griseus, Trachea; conditions: at 10 pM
Cricetinae gen. sp. [19] = test: Activity of compound the was expressed as ratio of active hamster tracheal organ cultures(TOC) to the total cultures at 10e-8 M concentration; 7/7; type: functional, Cricetulus griseus, Trachea; conditions: at 0.01 µM
Cricetinae gen. sp. [20] = test: Activity of compound the was expressed as ratio of active hamster tracheal organ cultures(TOC) to the total cultures at 10e-9 M concentration; 14/15; type: functional, Cricetulus griseus, Trachea; conditions: at 0.001 µM
[21] = biological target: T1, Ornithine decarboxylase (Mus musculus); test: TInhibition of the induction of ornithine decarboxylase in mouse epidermis by the tumor promoter 12-O-tetradecanoylphorbol-13-acetate (ODC) at dose 17 nmol
Cricetinae gen. sp. [22] = test: Activity of compound the was expressed as ratio of active hamster tracheal organ cultures(TOC) to the total cultures at 10e-10 M concentration; 18/19; type: functional, Cricetulus griseus, Trachea; procedure, shortened: as §1
Cricetinae gen. sp. [23] = test: Activity of compound the was expressed as ratio of active hamster tracheal organ cultures(TOC) to the total cultures at 10e-11 M concentration; 10/20; type: functional, Cricetulus griseus, Trachea; procedure, shortened: as §1
Cricetinae gen. sp. [24] = test: Activity of compound the was expressed as ratio of active hamster tracheal organ cultures(TOC) to the total cultures at 10e-12 M concentration; 3/19; type: functional, Cricetulus griseus, Trachea; procedure, shortened: as §1
Mus musculus [25] = species on record: Mus musculus; test: Tested for relative activity in a 20-week anti-papilloma experiment in female CD-1 mice at dose 1.7 nmol; type: functional
Procedure, shortened: (§2)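 Female Charles River CD-1 mice, 8 weeks old, in random groups of 25–30, were shaved 2 days before initiation with 200 nmol DMBA in acetone on the back. From 2 weeks on, 8.5 nmol TPA was applied twice weekly for 20 weeks. Retinoid in 0.2 mL acetone, or acetone alone for controls, was given 1 h before each TPA dose. Papillomas were counted weekly, and mean papillomas per mouse were compared with controls at 20 weeks.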

Mus musculus [26] = species on record: Mus musculus; test: Tested for relative activity in a 20-week anti-papilloma experiment in female CD-1 mice at dose 17 nmol; type: functional; procedure, shortened: as §2
Mus musculus [27] = species on record: Mus musculus; test: Percent decrease in average number of papillomas at dose 170 nmol *-p<0.001; type: functional; procedure, shortened: as §2
Mus musculus [28] = species on record: Mus musculus; test: Percent decrease in average number of papillomas at dose 17 nmol *-p<0.001; type: functional; procedure, shortened: as §2
[29] = Mortality range in days at dose 200 umol/kg day; 14-15; type: functional, Mus musculus
Procedure, shortened: (§3)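 Adult female Swiss mice (20–25 g) had chow and water ad libitum. The retinoid was homogenized as a suspension in aqueous 8% Cremophor EL plus 10% propylene glycol. It was given ip as 10 weekday injections over 14 days. Controls received vehicle alone. Survivors were weighed on days 1, 5, 10 and 15, and dates of death were recorded. Survival was scored at days 8 and 15.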

[30] = Mortality range in days at dose 300 umol/kg day; 10-14; type: functional, Mus musculus; procedure, shortened: as §3
[31] = Mortality range in days at dose 600 umol/kg day; 7-13; type: functional, Mus musculus; procedure, shortened: as §3
[32] = Percent survivors at dose 100 umol/kg day; type: functional, Mus musculus; procedure, shortened: as §3
[33] = Percent survivors at dose 200 umol/kg day; type: functional, Mus musculus; procedure, shortened: as §3
[34] = Percent survivors at dose 300 umol/kg day; type: functional, Mus musculus; procedure, shortened: as §3
[35] = Percent survivors at dose 33 umol/kg day; type: functional, Mus musculus; procedure, shortened: as §3
[36] = Percent survivors at dose 600 umol/kg day; type: functional, Mus musculus; procedure, shortened: as §3
[37] = Percent survivors at dose 67 umol/kg day; type: functional, Mus musculus; procedure, shortened: as §3
Mus musculus [38] = species on record: Mus musculus; test: Percent decrease in average number of papillomas at dose 1.7 nmol *-p<0.01; type: functional; procedure, shortened: as §2
Mus musculus [39] = species on record: Mus musculus; test: Tested for percentage of mice with papillomas in a 20-week anti-papilloma experiment in female CD-1 mice at dose 170 nmol

inhibition [5]: 33%
inhibition [6]: 56%
Compound: CC1=C(/C=C/C(C)=C/C=C/c2ccc(C(=O)O)cc2)C(C)(C)CCC1 [PELRETIN]
Activity (Cricetinae gen. sp. [1]): 3%
Activity (Cricetinae gen. sp. [2]): 57%
ED50 (Cricetinae gen. sp. [3]): 4e-10
Activity (Cricetinae gen. sp. [4]): 6%

inhibition [21]: 83%
inhibition [5]: 45%
Compound: CC1=C(CC/C(C)=C/c2ccc(C(=O)O)cc2)C(C)(C)CCC1
Activity (Cricetinae gen. sp. [17]): 4 active cultures
Activity (Cricetinae gen. sp. [18]): 1 active cultures
ED50 (Cricetinae gen. sp. [3]): 3e-10
Activity (Cricetinae gen. sp. [19]): 7%
Activity (Cricetinae gen. sp. [20]): 14 active cultures

inhibition [5]: 77%
Compound: CC1=C(/C=C/C(C)=C/c2ccc(C(=O)O)cc2)C(C)(C)CCC1
ED50 (Cricetinae gen. sp. [3]): 3e-10

The next lines start with the compound.

Compound: CCOC(=O)c1ccc(/C=C(\C)[C@H]2CC2C2=C(C)CCCC2(C)C)cc1 (some centres not stated)
Activity (Cricetinae gen. sp. [7]): 7%
ED50 (Cricetinae gen. sp. [3]): 3e-10
Activity (Cricetinae gen. sp. [8]): 7%
Activity (Cricetinae gen. sp. [9]): 0%
inhibition [10]: 80%
inhibition [11]: 77%

Compound: CC1=C(c2ccc(/C=C/C(C)=C/C(=O)O)c(C)c2)C(C)(C)CCC1
Activity (Cricetinae gen. sp. [12]): 1%
ED50 (Cricetinae gen. sp. [3]): >1e-08
Activity (Cricetinae gen. sp. [13]): 1%
Activity (Cricetinae gen. sp. [14]): 2%
inhibition [15]: 23%
inhibition [16]: 9%

Compound: CC1=C(/C=C/C(C)=C/C=C/C(C)=C/C(=O)O)C(C)(C)CCC1 [TRETINOIN]
Activity (Cricetinae gen. sp. [22]): 18%
Activity (Cricetinae gen. sp. [23]): 10%
ED50 (Cricetinae gen. sp. [3]): 1e-11
Activity (Cricetinae gen. sp. [24]): 3%
Activity (Mus musculus [25]): 69%
Activity (Mus musculus [26]): 47%
Decrease (Mus musculus [27]): 89.6%
Decrease (Mus musculus [28]): 74.1%
Mortality range [29]: 15 days
Mortality range [30]: 14 days
Mortality range [31]: 13 days
Survivors at day 8 [32]: 100%
Survivors at day 15 [32]: 100%
Survivors at day 8 [33]: 100%
Survivors at day 15 [33]: 63%
Survivors at day 8 [34]: 100%
Survivors at day 15 [34]: 0%
Survivors at day 8 [35]: 100%
Survivors at day 15 [35]: 100%
Survivors at day 8 [36]: 95%
Survivors at day 15 [36]: 0%
Survivors at day 8 [37]: 100%
Survivors at day 15 [37]: 100%
Decrease (Mus musculus [38]): 56.2%
mice with papillomas % (Mus musculus [39]): 40%
